# Assay results as given in ChEMBL document CHEMBL2086331, “Novel triazolopyridylbenzamides as potent and selective p38α inhibitors” (Bioorg Med Chem Lett, 2012).
# What was measured:
# [1] = Half life in Wistar rat at 1 mg/kg, iv; assay type: ADME, organism-based; parameters: dose 1 mg/kg, route intravenous; settings: in vivo
# Summary of the method: (§1)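 Wistar rats, single dose either iv 1 mg/kg in 40% PEG + 0.4% HCl 1 N, or oral 10 mg/kg in 0.5% methylcellulose + 0.1% Tween 80; plasma PK parameters reported as mean values (n = 2).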
# [2] = Protein binding in human plasma; assay type: ADME, cell-free; settings: read-out: PPB (converted)
# [3] = AUC in beagle dog at 1 mg/kg, iv; assay type: ADME, organism-based, Canis lupus familiaris; parameters: dose 1 mg/kg, route intravenous; settings: plasma
# Summary of the method: (§2)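 Beagle dogs dosed 1 mg/kg iv or 1 mg/kg po; pharmacokinetic parameters reported as mean values of n = 2 animals.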
# Cytochrome P450 2C19 = Cytochrome P450 2C19 (Homo sapiens, UniProt P33261); assay: Inhibition of CYP2C19 at < 25 uM; assay type: ADME
# [4] = AUC in beagle dog at 1 mg/kg, po; assay type: ADME, organism-based, Canis lupus familiaris; parameters: dose 1 mg/kg, route oral; settings: plasma; summary of the method: as §2
# in vitro = settings: human, Caco-2
# Cytochrome P450 2C9 = Cytochrome P450 2C9 (Homo sapiens, UniProt P11712); assay: Inhibition of CYP2C9 at < 25 uM; assay type: ADME
# [5] = Volume of distribution at steady state in Wistar rat at 1 mg/kg, iv; assay type: ADME, organism-based; parameters: dose 1 mg/kg, route intravenous; settings: in vivo, read-out: Vdss; summary of the method: as §1
# [6] = Oral bioavailability in beagle dog at 1 mg/kg; assay type: ADME, organism-based, Canis lupus familiaris; settings: in vivo; summary of the method: as §2
# Cytochrome P450 1A2 = molecular target: T1, Cytochrome P450 1A2 (Homo sapiens, UniProt P05177); assay: Inhibition of CYP1A2 at < 25 uM; assay type: ADME
# T1 sequence (P05177 whole entry): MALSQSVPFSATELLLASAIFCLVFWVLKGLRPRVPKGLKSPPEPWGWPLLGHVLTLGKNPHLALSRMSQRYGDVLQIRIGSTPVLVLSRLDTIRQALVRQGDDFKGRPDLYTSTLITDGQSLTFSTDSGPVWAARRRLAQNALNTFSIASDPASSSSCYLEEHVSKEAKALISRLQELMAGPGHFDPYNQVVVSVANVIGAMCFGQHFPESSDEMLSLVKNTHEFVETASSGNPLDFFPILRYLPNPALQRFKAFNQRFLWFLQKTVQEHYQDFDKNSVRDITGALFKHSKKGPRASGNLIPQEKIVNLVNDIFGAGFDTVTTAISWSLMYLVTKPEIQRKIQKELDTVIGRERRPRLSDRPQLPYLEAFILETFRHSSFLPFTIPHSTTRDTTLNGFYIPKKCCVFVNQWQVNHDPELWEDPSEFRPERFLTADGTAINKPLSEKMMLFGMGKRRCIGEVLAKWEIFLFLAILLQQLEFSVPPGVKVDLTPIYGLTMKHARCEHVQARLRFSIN
# CHO [7] = assay: Cytotoxicity against CHO cells at 200 uM; assay type: cell-based, Cricetulus griseus; settings: chinese hamster
# Cytochrome P450 3A4 = Cytochrome P450 3A4 (Homo sapiens, UniProt P08684); assay: Inhibition of CYP3A4 at < 25 uM; assay type: ADME
# Rattus norvegicus [8] = assay: Inhibition of TNFalpha release in rat LPS-induced endotoxemia model dosed orally 1 hr prior to LPS challenge and measured 1.5 hrs post LPS challenge; assay type: functional; settings: po
# Summary of the method: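 Rats given compound orally 1 h before LPS challenge to induce endotoxemia; plasma TNFα quantified 1.5 h after LPS, at peak TNF production.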
# [9] = molecular target: Proto-oncogene tyrosine-protein kinase receptor Ret (Homo sapiens, UniProt P07949); assay: Inhibition of RET
# [10] = Cmax in Wistar rat at 10 mg/kg, po; assay type: ADME, organism-based; parameters: dose 10 mg/kg, route oral; settings: in vivo; summary of the method: as §1
# Cytochrome P450 2D6 = Cytochrome P450 2D6 (Homo sapiens, UniProt P10635); assay: Inhibition of CYP2D6 at < 25 uM; assay type: ADME
# [11] = Oral bioavailability in Wistar rat at 10 mg/kg; assay type: ADME, organism-based; settings: in vivo; summary of the method: as §1
# Rattus norvegicus [12] = assay: Antiarthritic effect in rat adjuvant-induced arthritis model assessed as inhibition of right paw edema at 3 mg/kg, po dosed daily during last 10 days of test; assay type: functional; settings: 240 h
# Summary of the method: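 Arthritis induced by complete Freund's adjuvant injected into left hind paw; oral compound daily over final 10 days of protocol; right (non-injected) paw volume monitored, result as % inhibition of oedema.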
# [13] = Passive permeability from basolateral to apical side in human Caco2 cells at 12.5 uM; assay type: ADME, cell-based; settings: Caco-2, read-out: permeability
# Summary of the method: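 Caco-2 monolayer, test compound 12.5 µM; passive apparent permeability measured in both AB and BA directions, reported in 10^-6 cm/s.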
# CHO [14] = assay: Toxicity against CHO cells; assay type: cell-based, Cricetulus griseus; settings: chinese hamster
# Blood = assay: Inhibition of LPS-induced TNFalpha production in human whole blood; assay type: functional, tissue-based
# [15] = Cmax in beagle dog at 1 mg/kg, po; assay type: ADME, organism-based, Canis lupus familiaris; parameters: dose 1 mg/kg, route oral; settings: in vivo; summary of the method: as §2
# [16] = Clearance in Wistar rat at 1 mg/kg, iv; assay type: ADME, organism-based; parameters: dose 1 mg/kg, route intravenous; settings: in vivo; summary of the method: as §1
# [17] = Stability in rat hepatic microsomes assessed as compound turnover at 5 uM incubated for 30 mins in presence of NADPH; assay type: ADME; settings: liver microsomes, read-out: Drug degradation
# Summary of the method: (§3)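 Rat or human hepatic microsomes (1 mg/mL) with NADPH, test compound 5 µM, 30 min at 37 °C; readout is % turnover of parent.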
# [18] = Stability in human hepatic microsomes assessed as compound turnover at 5 uM incubated for 30 mins in presence of NADPH; assay type: ADME; settings: liver microsomes, read-out: Drug degradation; summary of the method: as §3
# [19] = Protein binding in rat plasma; assay type: ADME, cell-free; settings: read-out: PPB (converted)
# [20] = AUC in Wistar rat at 1 mg/kg, iv; assay type: ADME, organism-based; parameters: dose 1 mg/kg, route intravenous; settings: plasma; summary of the method: as §1
# [21] = Volume of distribution at steady state in beagle dog at 1 mg/kg, iv; assay type: ADME, organism-based, Canis lupus familiaris; parameters: dose 1 mg/kg, route intravenous; settings: in vivo, read-out: Vdss; summary of the method: as §2
# [22] = Half life in beagle dog at 1 mg/kg, iv; assay type: ADME, organism-based, Canis lupus familiaris; parameters: dose 1 mg/kg, route intravenous; settings: in vivo; summary of the method: as §2
# [23] = AUC in Wistar rat at 10 mg/kg, po; assay type: ADME, organism-based; parameters: dose 10 mg/kg, route oral; settings: plasma; summary of the method: as §1
# [24] = Clearance in beagle dog at 1 mg/kg, iv; assay type: ADME, organism-based, Canis lupus familiaris; parameters: dose 1 mg/kg, route intravenous; settings: in vivo; summary of the method: as §2
# Chain of Cytochrome P450 2D6 (P10635 whole entry): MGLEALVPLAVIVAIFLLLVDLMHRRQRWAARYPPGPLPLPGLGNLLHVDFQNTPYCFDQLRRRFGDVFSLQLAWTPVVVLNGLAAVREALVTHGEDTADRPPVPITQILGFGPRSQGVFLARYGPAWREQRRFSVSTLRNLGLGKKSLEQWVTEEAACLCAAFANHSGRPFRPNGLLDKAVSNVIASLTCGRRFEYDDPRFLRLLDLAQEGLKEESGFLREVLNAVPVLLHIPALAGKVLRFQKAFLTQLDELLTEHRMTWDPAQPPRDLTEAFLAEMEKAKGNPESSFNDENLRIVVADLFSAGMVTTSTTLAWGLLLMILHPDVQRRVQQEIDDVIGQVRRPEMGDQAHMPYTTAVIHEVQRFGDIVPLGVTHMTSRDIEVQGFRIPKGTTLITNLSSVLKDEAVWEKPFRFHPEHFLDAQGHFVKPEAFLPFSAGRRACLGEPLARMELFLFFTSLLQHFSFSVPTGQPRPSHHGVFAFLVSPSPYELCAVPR
# Chain of Cytochrome P450 2C19 (P33261 whole entry): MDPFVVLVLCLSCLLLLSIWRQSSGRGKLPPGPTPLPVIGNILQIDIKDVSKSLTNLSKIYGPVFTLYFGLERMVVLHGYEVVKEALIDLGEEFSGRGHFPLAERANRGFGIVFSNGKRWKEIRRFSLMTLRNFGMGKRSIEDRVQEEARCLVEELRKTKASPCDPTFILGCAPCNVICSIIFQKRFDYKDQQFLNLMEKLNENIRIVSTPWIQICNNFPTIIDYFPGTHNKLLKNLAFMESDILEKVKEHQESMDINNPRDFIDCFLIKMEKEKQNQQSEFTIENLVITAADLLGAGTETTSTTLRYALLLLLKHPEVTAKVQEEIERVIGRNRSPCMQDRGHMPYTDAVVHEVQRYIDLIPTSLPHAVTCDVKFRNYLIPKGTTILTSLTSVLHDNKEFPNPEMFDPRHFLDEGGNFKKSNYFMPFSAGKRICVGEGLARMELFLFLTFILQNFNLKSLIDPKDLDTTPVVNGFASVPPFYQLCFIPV
# Chain of Cytochrome P450 2C9 (P11712 whole entry): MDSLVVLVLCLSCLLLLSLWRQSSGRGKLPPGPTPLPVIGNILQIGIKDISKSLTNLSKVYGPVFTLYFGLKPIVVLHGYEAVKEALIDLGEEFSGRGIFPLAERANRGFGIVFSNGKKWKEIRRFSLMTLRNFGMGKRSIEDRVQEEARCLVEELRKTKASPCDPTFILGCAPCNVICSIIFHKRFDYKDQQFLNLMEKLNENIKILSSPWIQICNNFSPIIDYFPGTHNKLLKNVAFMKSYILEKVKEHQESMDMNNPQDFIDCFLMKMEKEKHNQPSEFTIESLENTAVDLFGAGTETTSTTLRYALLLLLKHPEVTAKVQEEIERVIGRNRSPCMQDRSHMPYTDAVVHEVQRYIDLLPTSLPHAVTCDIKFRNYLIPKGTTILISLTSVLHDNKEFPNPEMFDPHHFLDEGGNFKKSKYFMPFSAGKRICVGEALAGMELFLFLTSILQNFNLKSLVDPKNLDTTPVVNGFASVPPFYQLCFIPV
# Chain of Proto-oncogene tyrosine-protein kinase receptor Ret (P07949 whole entry): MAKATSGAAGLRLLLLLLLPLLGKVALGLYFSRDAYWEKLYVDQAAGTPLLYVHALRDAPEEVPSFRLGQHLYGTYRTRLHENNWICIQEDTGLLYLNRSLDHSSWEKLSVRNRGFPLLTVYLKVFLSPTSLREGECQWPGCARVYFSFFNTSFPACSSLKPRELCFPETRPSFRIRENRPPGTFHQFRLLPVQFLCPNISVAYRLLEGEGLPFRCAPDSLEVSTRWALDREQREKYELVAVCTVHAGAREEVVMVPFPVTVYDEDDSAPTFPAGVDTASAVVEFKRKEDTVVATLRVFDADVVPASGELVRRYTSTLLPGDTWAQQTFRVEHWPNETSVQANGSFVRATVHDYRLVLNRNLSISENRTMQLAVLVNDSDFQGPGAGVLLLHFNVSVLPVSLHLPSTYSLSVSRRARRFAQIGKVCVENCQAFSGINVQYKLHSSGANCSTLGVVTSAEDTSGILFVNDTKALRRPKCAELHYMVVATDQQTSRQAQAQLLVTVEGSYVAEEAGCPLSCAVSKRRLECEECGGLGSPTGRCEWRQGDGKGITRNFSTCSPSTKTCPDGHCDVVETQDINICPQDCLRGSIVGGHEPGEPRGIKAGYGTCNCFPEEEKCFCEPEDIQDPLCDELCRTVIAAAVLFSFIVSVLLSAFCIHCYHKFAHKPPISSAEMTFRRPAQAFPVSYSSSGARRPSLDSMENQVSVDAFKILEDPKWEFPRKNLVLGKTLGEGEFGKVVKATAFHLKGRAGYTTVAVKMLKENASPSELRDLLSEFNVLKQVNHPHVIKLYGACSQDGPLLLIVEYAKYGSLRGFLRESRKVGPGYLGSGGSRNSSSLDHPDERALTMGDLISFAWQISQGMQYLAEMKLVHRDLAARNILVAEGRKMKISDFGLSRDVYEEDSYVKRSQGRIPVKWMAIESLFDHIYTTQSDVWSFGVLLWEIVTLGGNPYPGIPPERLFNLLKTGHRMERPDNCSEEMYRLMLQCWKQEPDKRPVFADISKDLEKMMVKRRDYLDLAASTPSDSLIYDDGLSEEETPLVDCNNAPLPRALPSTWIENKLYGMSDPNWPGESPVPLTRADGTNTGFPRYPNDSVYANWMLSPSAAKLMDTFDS
# Chain of Cytochrome P450 3A4 (P08684 whole entry): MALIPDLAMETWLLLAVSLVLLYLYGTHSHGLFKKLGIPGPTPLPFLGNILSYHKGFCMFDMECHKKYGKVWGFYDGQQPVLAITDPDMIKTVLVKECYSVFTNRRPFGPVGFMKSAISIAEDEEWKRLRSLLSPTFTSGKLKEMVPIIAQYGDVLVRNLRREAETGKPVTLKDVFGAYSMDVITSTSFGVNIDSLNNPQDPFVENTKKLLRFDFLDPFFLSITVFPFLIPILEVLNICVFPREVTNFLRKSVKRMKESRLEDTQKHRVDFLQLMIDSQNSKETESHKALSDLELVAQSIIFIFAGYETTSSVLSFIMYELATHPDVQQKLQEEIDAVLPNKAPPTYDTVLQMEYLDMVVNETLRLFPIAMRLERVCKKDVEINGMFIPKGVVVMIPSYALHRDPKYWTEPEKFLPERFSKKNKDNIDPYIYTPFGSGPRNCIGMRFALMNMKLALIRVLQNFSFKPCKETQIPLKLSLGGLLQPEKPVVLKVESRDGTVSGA
compound,measurement,setting,value
Cc1c(F)cc(C(=O)NC2CC2)cc1-c1c(F)cn2c(C(C)(C)C)nnc2c1F,half-life,[1],3.3 h
same,fraction unbound,[2],0.21
same,AUC,[3],6440 ng·h/mL
same,inhibition (INH),Cytochrome P450 2C19,Not Active
same,AUC,[4],5060 ng·h/mL
same,Papp A→B at 12.5 µM,in vitro,41 ×10⁻⁶ cm/s
same,inhibition (INH),Cytochrome P450 2C9,Not Active
same,Vd,[5],0.57 L/kg
same,bioavailability,[6],79%
same,inhibition (INH),Cytochrome P450 1A2,Not Active
same,Activity,CHO [7],33%
same,inhibition (INH),Cytochrome P450 3A4,Not Active
same,ED50,Rattus norvegicus [8],1.36 mg/kg
same,IC50,[9],2000 nM
same,Cmax,[10],3470 ng/mL
same,inhibition (INH),Cytochrome P450 2D6,Not Active
same,bioavailability,[11],50%
same,inhibition in vivo at 3 mg/kg,Rattus norvegicus [12],67%
same,Papp B→A at 12.5 µM,[13],25 ×10⁻⁶ cm/s
same,Activity,CHO [14],Non-toxic
same,IC50,Blood,116 nM
same,Cmax,[15],185 ng/mL
same,clearance,[16],2.3 mL/min/kg
same,"metabolised at 0.5 h, 5 µM",[17],< 5%
same,"metabolised at 0.5 h, 5 µM",[18],6%
same,fraction unbound,[19],0.25
same,AUC,[20],8010 ng·h/mL
same,Vd,[21],1.6 L/kg
same,half-life,[22],7.3 h
same,AUC,[23],38600 ng·h/mL
same,clearance,[24],2.7 mL/min/kg
